Data from ChEMBL document CHEMBL5724801, “EUbOPEN Chemogenomics Library - Multiplex” (2024).
Values joined by “and” are separate entries in the source; they are usually repeats but may differ in a detail not shown here. Identical values can stand only once.

The compounds below were run on HEK-293T (assay: Multiplex assay against HEK293T). Settings: human, 12 h, 1 µM, compound concentration 1 uM.
Type: toxicity, cell-based
Outline: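 Phenotypes for tubulin, mitochondrial mass and membrane permeability are expressed as per cents of healthy-nucleus cells. Cells were stained live at seeding with Hoechst33342, BioTracker Green Microtubule Cytoskeleton Dye, MitoTracker Red and Annexin V Alexa Fluor 680, then imaged after compound addition on a CQ1 microscope at 37°C and 5% CO2. Machine-learning gating in CellPathfinder separated Hoechst high-intensity objects from normal cells, divided normal cells by nuclear state (healthy, pyknosed, fragmented) and divided pyknosed cells into mitotic or apoptotic.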

SMILES	Population Apoptotic (%)	Population Fragmented Nuclei (%)	Population Healthy Nuclei (%)	Population Hoechst High Intensity Objects (%)	Population Membrane Permeable-Phenotype (%)	Population Mitochondria Different-Phenotype (%)	Population Mitotic Cells (%)	Population Normal (%)	Population Pyknosed Nuclei (%)	Population Tubulin-Different-Phenotype (%)
CC1(COc2ccc3c(c2)ncn3-c2ccc3cccc(N4CCC(N)CC4)c3n2)COC1 [CRENOLANIB]	58% and 34%	14% and 10%	79% and 80%	3% and 6%	2% and 1%	23% and 51%	41% and 65%	96% and 93%	6% and 8%	46% and 51%
Cl.N=C(N)NC(=O)Cc1c(Cl)cccc1Cl [GUANFACINE HYDROCHLORIDE]	29% and 47%	3% and 5%	84% and 76%	7% and 12%	0%	46% and 67%	70% and 52%	92% and 87%	11% and 17%	31%

Same assay, conditions: human, 12 h, 1 µM, compound concentration 1 uM

SMILES	Total Cell Count
CC1(COc2ccc3c(c2)ncn3-c2ccc3cccc(N4CCC(N)CC4)c3n2)COC1 [CRENOLANIB]	412 and 332
Cl.N=C(N)NC(=O)Cc1c(Cl)cccc1Cl [GUANFACINE HYDROCHLORIDE]	384 and 289

Same assay, conditions: human, 12 h, 10 µM, compound concentration 10 uM

SMILES	Population Apoptotic (%)	Population Fragmented Nuclei (%)	Population Healthy Nuclei (%)	Population Hoechst High Intensity Objects (%)	Population Membrane Permeable-Phenotype (%)	Population Mitochondria Different-Phenotype (%)	Population Mitotic Cells (%)	Population Normal (%)	Population Pyknosed Nuclei (%)	Population Tubulin-Different-Phenotype (%)
CC1(COc2ccc3c(c2)ncn3-c2ccc3cccc(N4CCC(N)CC4)c3n2)COC1 [CRENOLANIB]	69% and 55%	67% and 64%	13% and 17%	67% and 69%	0	84% and 90%	30% and 45%	32% and 30%	18% and 17%	68% and 50%
Cl.N=C(N)NC(=O)Cc1c(Cl)cccc1Cl [GUANFACINE HYDROCHLORIDE]	52% and 34%	12% and 8%	67% and 77%	7% and 10%	0	61% and 69%	47% and 65%	92% and 89%	20% and 14%	43% and 38%

Same assay, conditions: human, 12 h, 10 µM, compound concentration 10 uM

SMILES	Total Cell Count
CC1(COc2ccc3c(c2)ncn3-c2ccc3cccc(N4CCC(N)CC4)c3n2)COC1 [CRENOLANIB]	423 and 376
Cl.N=C(N)NC(=O)Cc1c(Cl)cccc1Cl [GUANFACINE HYDROCHLORIDE]	296 and 365

Same assay, conditions: human, 24 h, 1 µM, compound concentration 1 uM

SMILES	Population Apoptotic (%)	Population Fragmented Nuclei (%)	Population Healthy Nuclei (%)	Population Hoechst High Intensity Objects (%)	Population Membrane Permeable-Phenotype (%)	Population Mitochondria Different-Phenotype (%)	Population Mitotic Cells (%)	Population Normal (%)	Population Pyknosed Nuclei (%)	Population Tubulin-Different-Phenotype (%)
CC1(COc2ccc3c(c2)ncn3-c2ccc3cccc(N4CCC(N)CC4)c3n2)COC1 [CRENOLANIB]	29% and 45%	20% and 15%	66% and 73%	2% and 6%	2% and 1%	22% and 33%	70% and 54%	97% and 93%	12% and 11%	23% and 35%
Cl.N=C(N)NC(=O)Cc1c(Cl)cccc1Cl [GUANFACINE HYDROCHLORIDE]	36% and 50%	8% and 4%	80% and 83%	4% and 10%	0%	27% and 42%	63% and 50%	95% and 89%	11%	21% and 19%

Same assay, conditions: human, 24 h, 1 µM, compound concentration 1 uM

SMILES	Total Cell Count
CC1(COc2ccc3c(c2)ncn3-c2ccc3cccc(N4CCC(N)CC4)c3n2)COC1 [CRENOLANIB]	547 and 415
Cl.N=C(N)NC(=O)Cc1c(Cl)cccc1Cl [GUANFACINE HYDROCHLORIDE]	493 and 344

Same assay, conditions: human, 24 h, 10 µM, compound concentration 10 uM

SMILES	Population Apoptotic (%)	Population Fragmented Nuclei (%)	Population Healthy Nuclei (%)	Population Hoechst High Intensity Objects (%)	Population Membrane Permeable-Phenotype (%)	Population Mitochondria Different-Phenotype (%)	Population Mitotic Cells (%)	Population Normal (%)	Population Pyknosed Nuclei (%)	Population Tubulin-Different-Phenotype (%)
CC1(COc2ccc3c(c2)ncn3-c2ccc3cccc(N4CCC(N)CC4)c3n2)COC1 [CRENOLANIB]	72%	60% and 69%	16% and 15%	56% and 63%	0	89% and 94%	27%	43% and 36%	23% and 14%	92% and 73%
Cl.N=C(N)NC(=O)Cc1c(Cl)cccc1Cl [GUANFACINE HYDROCHLORIDE]	46% and 36%	11% and 6%	75% and 83%	7% and 9%	0	48% and 50%	53% and 63%	92% and 90%	12% and 10%	39% and 27%

Same assay, conditions: human, 24 h, 10 µM, compound concentration 10 uM

SMILES	Total Cell Count
CC1(COc2ccc3c(c2)ncn3-c2ccc3cccc(N4CCC(N)CC4)c3n2)COC1 [CRENOLANIB]	394 and 334
Cl.N=C(N)NC(=O)Cc1c(Cl)cccc1Cl [GUANFACINE HYDROCHLORIDE]	343 and 454

Same assay, conditions: human, 48 h, 1 µM, compound concentration 1 uM

SMILES	Population Apoptotic (%)	Population Fragmented Nuclei (%)	Population Healthy Nuclei (%)	Population Hoechst High Intensity Objects (%)	Population Membrane Permeable-Phenotype (%)	Population Mitochondria Different-Phenotype (%)	Population Mitotic Cells (%)	Population Normal (%)	Population Pyknosed Nuclei (%)	Population Tubulin-Different-Phenotype (%)
CC1(COc2ccc3c(c2)ncn3-c2ccc3cccc(N4CCC(N)CC4)c3n2)COC1 [CRENOLANIB]	29% and 47%	19% and 23%	72% and 70%	1%	1%	17% and 21%	70% and 52%	98%	7% and 6%	10% and 14%
Cl.N=C(N)NC(=O)Cc1c(Cl)cccc1Cl [GUANFACINE HYDROCHLORIDE]	15% and 34%	15% and 10%	78% and 79%	2% and 7%	1% and 0%	22% and 32%	84% and 65%	97% and 92%	6% and 9%	21% and 14%

Same assay, conditions: human, 48 h, 1 µM, compound concentration 1 uM

SMILES	Total Cell Count
CC1(COc2ccc3c(c2)ncn3-c2ccc3cccc(N4CCC(N)CC4)c3n2)COC1 [CRENOLANIB]	844 and 639
Cl.N=C(N)NC(=O)Cc1c(Cl)cccc1Cl [GUANFACINE HYDROCHLORIDE]	680 and 560

Same assay, conditions: human, 48 h, 10 µM, compound concentration 10 uM

SMILES	Population Apoptotic (%)	Population Fragmented Nuclei (%)	Population Healthy Nuclei (%)	Population Hoechst High Intensity Objects (%)	Population Membrane Permeable-Phenotype (%)	Population Mitochondria Different-Phenotype (%)	Population Mitotic Cells (%)	Population Normal (%)	Population Pyknosed Nuclei (%)	Population Tubulin-Different-Phenotype (%)
CC1(COc2ccc3c(c2)ncn3-c2ccc3cccc(N4CCC(N)CC4)c3n2)COC1 [CRENOLANIB]	86% and 84%	51% and 47%	17% and 22%	41% and 49%	0	97% and 96%	13% and 15%	59% and 50%	30%	95% and 96%
Cl.N=C(N)NC(=O)Cc1c(Cl)cccc1Cl [GUANFACINE HYDROCHLORIDE]	47% and 50%	17% and 12%	73% and 80%	6% and 10%	0	31% and 33%	52% and 50%	93% and 89%	9% and 6%	14% and 20%

Same assay, conditions: human, 48 h, 10 µM, compound concentration 10 uM

SMILES	Total Cell Count
CC1(COc2ccc3c(c2)ncn3-c2ccc3cccc(N4CCC(N)CC4)c3n2)COC1 [CRENOLANIB]	400 and 298
Cl.N=C(N)NC(=O)Cc1c(Cl)cccc1Cl [GUANFACINE HYDROCHLORIDE]	421 and 612
